Results published in ChEMBL document CHEMBL2040770, “Finger loop inhibitors of the HCV NS5b polymerase. Part II. Optimization of tetracyclic indole-based macrocycle leading to the discovery of TMC647055” (Bioorg Med Chem Lett, 2012).

System: Canis familiaris
Experiment: Volume of distribution at steady state in dog at 10 mg/kg, po
Assay type: ADME, organism-based, Canis lupus familiaris
Set-up: dose 10 mg/kg, route oral
Conditions: in vivo; call rule not given here

Structure (SMILES) | Vdss [L/kg]
COc1ccc2c(c1)C=C1Cn3c-2c(C2CCCCC2)c2ccc(cc23)C(=O)NS(=O)(=O)N(C)CCOCCN(C)C1=O [TMC-647055] | 0.32

System: not listed separately
Experiment: Cmax in dog at 10 mg/kg, po
Assay type: ADME, organism-based, Canis lupus familiaris
Set-up: dose 10 mg/kg, route oral
Conditions: in vivo
Outline: (§1)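 Dogs given a single oral dose of 10 mg/kg. Peak plasma concentration and plasma AUC extrapolated to infinity were determined, reported in µM and µM h.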

Structure (SMILES) | Cmax [µM]
COc1ccc2c(c1)C=C1Cn3c-2c(C2CCCCC2)c2ccc(cc23)C(=O)NS(=O)(=O)N(C)CCOCCN(C)C1=O [TMC-647055] | 10.2

System: not listed separately
Experiment: Drug uptake in Sprague-Dawley rat liver at 10 mg/kg, po measured after 7 hrs
Assay type: ADME, organism-based
Set-up: dose 10 mg/kg, route oral
Conditions: read-out: Drug uptake
Outline: (§2)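 Male Sprague–Dawley rats (n = 3) received a single oral dose of 10 mg/kg in PEG400/2% vitamin E-TPGS. Liver concentration was measured 7 h post-dosing, and the liver/plasma concentration ratio was taken at that same 7 h time point.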

Structure (SMILES) | concentration at 7 h [µg/mL]
COc1ccc2c(c1)C1C[C@]13Cn1c-2c(C2CCCCC2)c2ccc(cc21)C(=O)NS(=O)(=O)N(C)CCOCCN(C)C3=O (stereo partly specified) | 3.2
COc1ccc2c(c1)C=C1Cn3c-2c(C2CCCCC2)c2ccc(cc23)C(=O)NS(=O)(=O)N(C)CCCCN(C)C1=O | 5
COc1ccc2c(c1)C=C1Cn3c-2c(C2CCCCC2)c2ccc(cc23)C(=O)NS(=O)(=O)N(C)CCCCCNC1=O | 6.32
CN1CCOCCN(C)S(=O)(=O)NC(=O)c2ccc3c(C4CCCCC4)c(n(C)c3c2)-c2ccccc2OCC1=O | 1.72
COc1ccc2c(c1)C=C1Cn3c-2c(C2CCCCC2)c2ccc(cc23)C(=O)NS(=O)(=O)N(C)CCOCCN(C)C1=O [TMC-647055] | 7.8

System: not listed separately
Experiment: Metabolic stability in human liver microsomes assessed as compound metabolized at 5 uM after 15 mins
Assay type: ADME, Microsome
Conditions: read-out: Drug metabolism
Outline: (§3)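 Rat or human liver microsomes incubated with compound at 5 µM for 15 min. Stability is given as % of compound metabolized.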

Structure (SMILES) | metabolised at 0.25 h, 5 µM [%]
COc1ccc2c(c1)C1C[C@]13Cn1c-2c(C2CCCCC2)c2ccc(cc21)C(=O)NS(=O)(=O)N(C)CCOCCN(C)C3=O (stereo partly specified) | 95
COc1ccc2c(c1)C=C1Cn3c-2c(C2CCCCC2)c2ccc(cc23)C(=O)NS(=O)(=O)N(C)CCCCN(C)C1=O | 56
COc1ccc2c(c1)C=C1Cn3c-2c(C2CCCCC2)c2ccc(cc23)C(=O)NS(=O)(=O)N(C)CCCCCNC1=O | 32
COc1ccc2c(c1)C=C1Cn3c-2c(C2CCCCC2)c2ccc(cc23)C(=O)NS(=O)(=O)N(C)CCOCCN(C)C1=O [TMC-647055] | 35

Species on record: Rattus norvegicus
Experiment: Drug metabolism in Sprague-Dawley rat assessed as reactive acyl glucuronides formation
Assay type: ADME, organism-based
Conditions: in vivo

Structure (SMILES) | Drug metabolism
COc1ccc2c(c1)C=C1Cn3c-2c(C2CCCCC2)c2ccc(cc23)C(=O)NS(=O)(=O)N(C)CCOCCN(C)C1=O [TMC-647055] | Not Active

System: not listed separately
Experiment: Ratio of drug uptake in Sprague-Dawley rat liver to plasma at 10 mg/kg, po measured after 7 hrs
Assay type: ADME, organism-based
Set-up: dose 10 mg/kg, route oral
Conditions: not given
Outline: as §2

Structure (SMILES) | Kp at 7 h
COc1ccc2c(c1)C1C[C@]13Cn1c-2c(C2CCCCC2)c2ccc(cc21)C(=O)NS(=O)(=O)N(C)CCOCCN(C)C3=O (stereo partly specified) | 38
COc1ccc2c(c1)C=C1Cn3c-2c(C2CCCCC2)c2ccc(cc23)C(=O)NS(=O)(=O)N(C)CCCCN(C)C1=O | 23
COc1ccc2c(c1)C=C1Cn3c-2c(C2CCCCC2)c2ccc(cc23)C(=O)NS(=O)(=O)N(C)CCCCCNC1=O | 341
CN1CCOCCN(C)S(=O)(=O)NC(=O)c2ccc3c(C4CCCCC4)c(n(C)c3c2)-c2ccccc2OCC1=O | 64
COc1ccc2c(c1)C=C1Cn3c-2c(C2CCCCC2)c2ccc(cc23)C(=O)NS(=O)(=O)N(C)CCOCCN(C)C1=O [TMC-647055] | 46

System: not listed separately
Experiment: Clearance in Sprague-Dawley rat at 2 mg/kg, iv and 10 mg/kg, po
Assay type: ADME, organism-based
Conditions: in vivo
Outline: (§4)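 Male Sprague–Dawley rats (n = 3) given a single iv dose of 2 mg/kg in PEG400/saline 70:30 and a single oral dose of 10 mg/kg in PEG400/2% vitamin E-TPGS. Plasma kinetics were followed to give plasma clearance, Cmax and oral bioavailability.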

Structure (SMILES) | clearance [L/h/kg]
COc1ccc2c(c1)C1C[C@]13Cn1c-2c(C2CCCCC2)c2ccc(cc21)C(=O)NS(=O)(=O)N(C)CCOCCN(C)C3=O (stereo partly specified) | 5.2
COc1ccc2c(c1)C=C1Cn3c-2c(C2CCCCC2)c2ccc(cc23)C(=O)NS(=O)(=O)N(C)CCCCN(C)C1=O | 2.4
COc1ccc2c(c1)C=C1Cn3c-2c(C2CCCCC2)c2ccc(cc23)C(=O)NS(=O)(=O)N(C)CCCCCNC1=O | 4.2
CN1CCOCCN(C)S(=O)(=O)NC(=O)c2ccc3c(C4CCCCC4)c(n(C)c3c2)-c2ccccc2OCC1=O | 7.7
COc1ccc2c(c1)C=C1Cn3c-2c(C2CCCCC2)c2ccc(cc23)C(=O)NS(=O)(=O)N(C)CCOCCN(C)C1=O [TMC-647055] | 3.2

System: not listed separately
Experiment: Selectivity index, ratio of CC50 for human Huh7 cells to EC50 for Hepatitic C virus genotype 1b clone ET
Assay type: toxicity, cell-based, Huh-7
Conditions: read-out: Ratio CC50/EC50
Outline: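 Selectivity index computed in Huh-7 cells as CC50/EC50.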

Structure (SMILES) | selectivity ratio
COc1ccc2c(c1)C=C1Cn3c-2c(C2CCCCC2)c2ccc(cc23)C(=O)NS(=O)(=O)N(C)CCCCN(C)C1=O | > 330
COc1ccc2c(c1)C=C1Cn3c-2c(C2CCCCC2)c2ccc(cc23)C(=O)NS(=O)(=O)N(C)CCCCCNC1=O | > 400
COc1ccc2c(c1)C=C1Cn3c-2c(C2CCCCC2)c2ccc(cc23)C(=O)NS(=O)(=O)N(C)CCOCCN(C)C1=O [TMC-647055] | > 300

System: not listed separately
Experiment: Plasma clearance in dog at 10 mg/kg, po
Assay type: ADME, organism-based, Canis lupus familiaris
Set-up: dose 10 mg/kg, route oral
Conditions: not given

Structure (SMILES) | CL/F [L/h/kg]
COc1ccc2c(c1)C=C1Cn3c-2c(C2CCCCC2)c2ccc(cc23)C(=O)NS(=O)(=O)N(C)CCOCCN(C)C1=O [TMC-647055] | 0.54

System: not listed separately
Experiment: Cmax in Sprague-Dawley rat at 10 mg/kg, po
Assay type: ADME, organism-based
Set-up: dose 10 mg/kg, route oral
Conditions: in vivo
Outline: as §4

Structure (SMILES) | Cmax [µg/mL]
COc1ccc2c(c1)C=C1Cn3c-2c(C2CCCCC2)c2ccc(cc23)C(=O)NS(=O)(=O)N(C)CCCCN(C)C1=O | 0.8
COc1ccc2c(c1)C=C1Cn3c-2c(C2CCCCC2)c2ccc(cc23)C(=O)NS(=O)(=O)N(C)CCCCCNC1=O | 0.03
COc1ccc2c(c1)C=C1Cn3c-2c(C2CCCCC2)c2ccc(cc23)C(=O)NS(=O)(=O)N(C)CCOCCN(C)C1=O [TMC-647055] | 0.44

System: Hepatitis C virus
Experiment: Antiviral activity against Hepatitic C virus genotype 1b clone ET infected in human Huh7 replicon cells after 72 hrs by luciferase reporter gene assay
Assay type: functional, organism-based, Hepacivirus hominis
Conditions: Huh-7, 72 h

Structure (SMILES) | EC50 [µM]
COc1ccc2c(c1)C1C[C@]13Cn1c-2c(C2CCCCC2)c2ccc(cc21)C(=O)NS(=O)(=O)N(C)CCOCCN(C)C3=O (stereo partly specified) | 0.04
COc1ccc2c(c1)C=C1Cn3c-2c(C2CCCCC2)c2ccc(cc23)C(=O)NS(=O)(=O)N(C)CCCCN(C)C1=O | 0.082
COc1ccc2c(c1)C=C1Cn3c-2c(C2CCCCC2)c2ccc(cc23)C(=O)NS(=O)(=O)N(C)CCCCCNC1=O | 0.13
CN1CCOCCN(C)S(=O)(=O)NC(=O)c2ccc3c(C4CCCCC4)c(n(C)c3c2)-c2ccccc2OCC1=O | 0.19
COc1ccc2c(c1)C=C1Cn3c-2c(C2CCCCC2)c2ccc(cc23)C(=O)NS(=O)(=O)N(C)CCOCCN(C)C1=O [TMC-647055] | 0.082

System: not listed separately
Experiment: Metabolic stability in rat liver microsomes assessed as compound metabolized at 5 uM after 15 mins
Assay type: ADME, Microsome
Conditions: read-out: Drug metabolism
Outline: as §3

Structure (SMILES) | metabolised at 0.25 h, 5 µM [%]
COc1ccc2c(c1)C1C[C@]13Cn1c-2c(C2CCCCC2)c2ccc(cc21)C(=O)NS(=O)(=O)N(C)CCOCCN(C)C3=O (stereo partly specified) | 72
COc1ccc2c(c1)C=C1Cn3c-2c(C2CCCCC2)c2ccc(cc23)C(=O)NS(=O)(=O)N(C)CCCCN(C)C1=O | 26
COc1ccc2c(c1)C=C1Cn3c-2c(C2CCCCC2)c2ccc(cc23)C(=O)NS(=O)(=O)N(C)CCCCCNC1=O | 27
COc1ccc2c(c1)C=C1Cn3c-2c(C2CCCCC2)c2ccc(cc23)C(=O)NS(=O)(=O)N(C)CCOCCN(C)C1=O [TMC-647055] | 30

System: not listed separately
Experiment: Inhibition of cytochrome P450
Assay type: ADME
Conditions: not given

Structure (SMILES) | inhibition (INH)
COc1ccc2c(c1)C=C1Cn3c-2c(C2CCCCC2)c2ccc(cc23)C(=O)NS(=O)(=O)N(C)CCOCCN(C)C1=O [TMC-647055] | Not Active

System: not listed separately
Experiment: Oral bioavailability in dog at 10 mg/kg
Assay type: ADME, organism-based, Canis lupus familiaris
Conditions: in vivo

Structure (SMILES) | bioavailability [%]
COc1ccc2c(c1)C=C1Cn3c-2c(C2CCCCC2)c2ccc(cc23)C(=O)NS(=O)(=O)N(C)CCOCCN(C)C1=O [TMC-647055] | 87

System: not listed separately
Experiment: AUC (0 to infinity) in dog at 10 mg/kg, po
Assay type: ADME, organism-based, Canis lupus familiaris
Set-up: time infinity, dose 10 mg/kg, route oral
Conditions: plasma
Outline: as §1

Structure (SMILES) | AUC(0-inf) [µM·h]
COc1ccc2c(c1)C=C1Cn3c-2c(C2CCCCC2)c2ccc(cc23)C(=O)NS(=O)(=O)N(C)CCOCCN(C)C1=O [TMC-647055] | 25.8

System: not listed separately
Experiment: Oral bioavailability in Sprague-Dawley rat at 10 mg/kg
Assay type: ADME, organism-based
Conditions: in vivo
Outline: as §4

Structure (SMILES) | bioavailability [%]
COc1ccc2c(c1)C1C[C@]13Cn1c-2c(C2CCCCC2)c2ccc(cc21)C(=O)NS(=O)(=O)N(C)CCOCCN(C)C3=O (stereo partly specified) | 51
COc1ccc2c(c1)C=C1Cn3c-2c(C2CCCCC2)c2ccc(cc23)C(=O)NS(=O)(=O)N(C)CCCCN(C)C1=O | 76
COc1ccc2c(c1)C=C1Cn3c-2c(C2CCCCC2)c2ccc(cc23)C(=O)NS(=O)(=O)N(C)CCCCCNC1=O | 6
CN1CCOCCN(C)S(=O)(=O)NC(=O)c2ccc3c(C4CCCCC4)c(n(C)c3c2)-c2ccccc2OCC1=O | 21
COc1ccc2c(c1)C=C1Cn3c-2c(C2CCCCC2)c2ccc(cc23)C(=O)NS(=O)(=O)N(C)CCOCCN(C)C1=O [TMC-647055] | > 66
